core dimer inh: inhibitors of HCV core protein dimerization, primary screen, biochemical, TR-FRET, high-throughput; TR-FRET GST/Flag-core106 dimerization, 1536-well; inhibition, % at 5 µM; 300,000 tested, 0.33% active; AID 1899, 2009;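 active = inhibition above the mean of all tested compounds plus 3 SD, set per screening campaign, cut at about 45% in these data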
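assay system = GST-tagged and Flag-tagged HCV core protein residues 1-106 | controls = unlabelled core106 and no-GST-core106 wells | incubation = compound-protein-antibody incubation 4 h at 22.5 °C | probe or stimulus = Eu donor and XL665 acceptor anti-tag antibodies | read-out = % inhibition based on acceptor/donor emission ratio | signal = TR-FRET 671 and 617 nm emission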
eIF4E-4G inh: eIF4E–eIF4G protein interaction inhibitors, primary screen, biochemical, uHTS, TR-FRET, eIF4GI fragment. TR-FRET eIF4E-eIF4GI(517-606) binding, 2 h. 220,000 tested, 0.37% active. AID 782, 2007. inhibition, % at 21.7 µM;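 active = inhibition above about 30%, limit read from the data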;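 also: 0% = full FRET control wells and 100% = background wells lacking eIF4GI fragment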
eIF4H FP inh: human eIF4H binding inhibitors, primary screen, translation initiation inhibitor project, biochemical, uHTS, fluorescence polarization. Eukaryotic translation initiation factor 4H (Homo sapiens), Q15056. eIF4H fluorescence polarization binding assay. inhibition, % at 35 µM. 290,000 tested, 0.94% active;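 also: calls also rest on retests at 20 µM and on dose response follow-up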
PABP FP inh: PABP poly(A) RNA binding inhibitors, primary screen, biochemical, fluorescence polarization, uHTS. Polyadenylate-binding protein 1 (Homo sapiens), P11940. calls only at 35 µM. 290,000 tested, 1% active;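 also: calls also rest on retests at 20 µM and on dose response follow-up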
SUMO HTRF inh: inhibitors of in vitro SUMOylation cascade, primary screen, biochemical, HTRF, uHTS. inhibition, % at 35 µM. HTRF SUMOylation assay, SAE1/SAE2 + UBC9. SUMO-conjugating enzyme UBC9 (Homo sapiens), P63279. 290,000 tested, 0.36% active. AID 2006, 2009; in the data active = inhibition above about 50%, passing the limit was not always enough; inconclusive = no clear call, values can overlap the other calls
Target sequence (P63279 whole entry, looked up): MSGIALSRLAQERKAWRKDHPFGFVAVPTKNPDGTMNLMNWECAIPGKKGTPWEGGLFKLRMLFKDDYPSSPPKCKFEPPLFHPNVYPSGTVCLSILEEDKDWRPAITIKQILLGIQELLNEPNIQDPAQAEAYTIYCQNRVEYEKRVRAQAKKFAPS
PABP1 MLLE inh: inhibitors of PABP1 MLLE–PAM2 peptide binding, primary screen, biochemical, fluorescence polarization, FITC-PAM2, GST-MLLE. inhibition, % at 20 µM. Polyadenylate-binding protein 1 (Homo sapiens), P11940. 360,000 tested, 0.36% active. AID 588489, 2011; in the data active = inhibition above about 35%, passing the limit was not always enough;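 also: plate controls were DMSO wells with GST-MLLE for no effect and wells lacking GST-MLLE protein for full effect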
* = called active by the depositor; i = inactive; ? = inconclusive; nt = no result given; + = active, no number; [ ] = remark or other dose. Most compounds without a hit are left out; they make up all but 1.8% or so of the library. Unless noted, no rule for the calls is given here.

SMILES	core dimer inh	eIF4E-4G inh	eIF4H FP inh	PABP FP inh	SUMO HTRF inh	PABP1 MLLE inh
Fc1ccc(-c2nc3ccncc3[nH]2)cc1	-1	-3	-9	i	19	-9
COc1cc(/C=C2\SC(=S)N(NC(=O)c3cccnc3)C2=O)ccc1O	-17	1	25	i	14	-95
Cc1ccc(OCC(=O)Oc2ccc(C)c(C)c2)cc1	12	nt	-6	i	4	-17
CC(Sc1nnc2n1CCCCC2)C(=O)Nc1cccc(S(=O)(=O)N2CCOCC2)c1 (stereo not drawn)	nt	nt	nt	nt	nt	11
S=C(NCc1ccncc1)Nc1cc(Cl)cc(Cl)c1	-3	nt	-6	i	1	10
CN1CCN(C(=O)c2cccc3c(-c4ccc(F)c(F)c4)coc23)CC1	nt	nt	nt	nt	nt	-2
CC1CCN(c2ccccc2NC(=S)NC(=O)c2ccc(-c3cccc([N+](=O)[O-])c3)o2)CC1	9	-4	25	i	-2	42*
CNc1nc(-c2ccccc2)[n+](-c2ccc(C)cc2)s1	1	39*	-18	i	18	-48
N#Cc1ccc(Cl)cc1NC(=O)CSc1nc2nc(-c3cccs3)cc(C(F)(F)F)c2c(=O)[nH]1	2	31*	16	i	14	nt
COc1ccc(CNC(=O)N[C@H](C(=O)O)C(C)C)cc1OC	-1	-10	4	i	11	-3
CC(=O)Nc1ccc(NC(=O)Cc2ccc(S(=O)(=O)N3CCCCC3)s2)cc1	60*	7	16	i	17	-13
Cc1ccnc(NS(=O)(=O)c2ccc3c(c2)CCO3)c1	-2	88*	-4	i	-1	nt
O=[N+]([O-])c1cc(/C=N/Nc2nc3ccccc3[nH]2)c(O)cc1O	-45	10	80*	+	-64	nt
Cc1ccc(S(=O)(=O)CCSc2cccc(C(=O)O)c2)cc1	0	nt	5	i	1	44*
CCOC(=O)C1CCCN(CC(O)COCc2ccccc2OC)C1 (stereo not drawn)	8	nt	9	i	1	3
COc1ccc(NC(=O)CS(=O)(=O)c2cn(CC(=O)N(C(C)C)C(C)C)c3ccccc23)c(OC)c1	2	nt	1	i	5	-1
CCCc1cc(=O)oc2cc(OCC(=O)NC(Cc3c[nH]c4ccc(O)cc34)C(=O)O)c(Cl)cc12 (stereo not drawn)	-6	nt	52*	+	22	-13
COc1ccc(-c2nc3ccncc3[nH]2)cc1OC	3	5	-2	i	65*	5
COc1cc(N)c(C(=O)c2nccc3cc(OC)c(OC)cc23)cc1OC	-5	nt	0	i	6	2
Cc1ccc(C)n1-c1ccc(-c2nnco2)cc1	67*	0	13	i	37	-6
COc1ccc2nc(C(F)(F)Cl)c(C#N)c(N)c2c1	-6	6	2	i	7	-13
O=C(/C=C/c1ccc(Cl)cc1)Nc1nccs1	nt	6	+	i	12	5
CNS(=O)(=O)c1cc(NC(C)=O)c(C)cc1C	-1	0	-2	i	13	1
Cn1c(=O)[nH]c2c(Cl)nccc21	-1	8	-10	i	22	2
CCOC(=O)c1ccc(N2C(=O)C3CC=CCC3C2=O)cc1 (stereo not drawn)	-2	-8	-1	i	3	3
SMILES	core dimer inh	eIF4E-4G inh	eIF4H FP inh	PABP FP inh	SUMO HTRF inh	PABP1 MLLE inh
CCC1(C)Cc2nc3sc(C(=O)O)c(N)c3cc2CO1 (stereo not drawn)	14	-2	12*	+	2	-6
O=C(NC1CC1)c1ccc2sc([C@@H]3O[C@H](CO)[C@H](O)[C@H](O)[C@H]3O)nc2c1	nt	nt	nt	nt	nt	-7
O=C(CN1C(=O)C2CC=CCC2C1=O)Nc1ccc(S(=O)(=O)N2CCOCC2)cc1 (stereo not drawn)	-4	1	2	i	3	-104
c1csc(Cc2nn3c(-c4n[nH]c5c4CCC5)nnc3s2)c1	42	-9	56	+	25	-127
COc1ccc2oc(=O)c(C(=O)OCc3ccccc3)cc2c1	3	nt	-4	i	42	43*
CCOc1ccccc1Oc1c(C)oc2c(CN3CCN(C)CC3)c(O)ccc2c1=O	5	3	1	i	50*	-5
O=C(COc1ccc(Br)cc1)NNC(=O)Cc1ccc(S(=O)(=O)N2CCOCC2)s1	nt	nt	nt	nt	nt	-14
CCN(CC)c1ccc(N/C(N)=N/c2nc(C(F)(F)F)cc(=O)[nH]2)cc1	-5	3	+	+	20	-5
O=S1(=O)CCN2N=C(C34CC5CC(CC(C5)C3)C4)SC2=N1	1	-4	-11	i	-6	2
Nc1cc2nsnc2cc1Br	-73	13	33	i	100*	19
Cc1c(C(=O)O)sc2nc(SCC(=O)Nc3ccc(S(=O)(=O)NCCCC(=O)O)cc3)[nH]c(=O)c12	-6	2	1.1*	i	4	-1
CCCn1c(CCC(=O)O)ccc1-c1ccc(OC)cc1	46*	4	53*	+	7	-25
Cc1cc(NC(=O)CSc2ccc(F)cc2)no1	-3	-1	-8	i	10	4
CCOC(=O)c1cc(C(=O)c2ccccc2O)cn2c(=O)c3c(C)c(C)sc3nc12	-2	-2	73*	i	10	nt
O=C1C(Cl)=C(N2CCC(C(=O)O)CC2)C(=O)c2ccccc21	-2	9	13	i	nt	55*
Cc1cc(C(=O)CSc2nnc(-c3ccncc3)n2-c2ccccc2)c(C)n1C	20	-11	120*	+	22	-41
N#Cc1ccsc1NC(=O)CSc1ncnc2ccccc12	80*	-7	45	i	18	-11
COc1ccc2c(c1)OC[C@H]1[C@H]2N2C(=O)c3cc(OC)c(OC)cc3NC(=O)[C@@]2(C)[C@H]1c1ccccc1	46*	nt	nt	nt	nt	-7
Cc1nnc(SCC(=O)Nc2sccc2C#N)n1Cc1ccccc1	41	4	29*	+	-3	-12
CC(CCc1ccccc1)NC(=O)COC(=O)c1ccccc1O (stereo not drawn)	5	2	0	i	12	-4
CCN(CC)C(=O)CC(c1cc(OC)c(OC)c(OC)c1)c1c(OC)cc(OC)c2ccc(=O)oc12 (stereo not drawn)	-3	-3	-2	i	22	-8
